Assay [1] deals with Human immunodeficiency virus type 1 protease (Human immunodeficiency virus 1, UniProt Q72874). Nature of the assay: In vitro inhibitory activity against […].
The subject of assay [2] is CV-1. Put plainly: Inhibition of p24 expression was measured at 1 uM using vaccinia virus vVK/CV-1 assay; Inactive. The class given is functional, cell-based. The conditions noted are these: Cercopithecidae.
Assay [3] can be described thus: Inhibition of viral RNA in HIVD34-infected PBMC assay on day 4 at concentration of 40 nM. The class given is functional. Particulars: Homo sapiens, 96 h.
Assay [4] can be described thus: Inhibition of p24 expression in HIVD34-infected PBMC assay on day 4 at concentration of 40 nM. The class given is functional. The conditions noted are these: Homo sapiens, 96 h.
Assay [5] is described as follows: Inhibition of viral RNA in HIVD34-infected PBMC assay on day 4 at concentration of 4 nM. The class given is functional. Particulars: Homo sapiens, 96 h.
A short description of assay [6]: Inhibition of p24 expression in HIVD34-infected PBMC assay on day 4 at concentration of 4 nM. The class given is functional. Particulars: Homo sapiens, 96 h.
The test system of assay [7] is CV-1. Nature of the assay: Inhibition of p24 expression was measured at 1 uM using vVK/CV-1 assay. It is filed as functional, Cercopithecidae. The conditions noted are these: Chlorocebus aethiops.
Assay [8] is described as follows: Inhibition of p24 expression in HIVD34-infected PBMC assay on day 4 at concentration of 1 nM. The conditions noted are these: Homo sapiens, 96 h. It is filed as functional.
A short description of assay [9]: Inhibition of p24 expression in HIVD34-infected PBMC assay on day 4 at concentration of 10 nM. The class given is functional. Particulars: Homo sapiens, 96 h.
Assay [10] is described as follows: Inhibition of viral RNA in HIVD34-infected PBMC assay on day 4 at a concentration of 100 nM. The class given is functional. Particulars: Homo sapiens, 96 h.
Assay [11] is described as follows: Inhibition of viral RNA in HIVD34-infected PBMC assay on day 4 at concentration of 10 nM. It is filed as functional. Particulars: Homo sapiens, 96 h.
Assay [12] in a line: Inhibition of viral RNA in HIVD34-infected PBMC assay on day 4 at concentration of 1 nM. Particulars: Homo sapiens, 96 h. The class given is functional.
Assay [13] can be described thus: Inhibition of p24 expression in HIVD34-infected PBMC assay on day 4 at concentration of 100 nM. Particulars: Homo sapiens, 96 h. The class given is functional.
Assay [14] is described as follows: Inhibition of p24 expression in PBMC assay on day 4 at concentration of 100 nM. It is filed as functional. The conditions noted are these: Homo sapiens, 96 h.
Assay [15] can be described thus: Inhibition of viral RNA in PBMC assay on day 4 at concentration of 100 nM. The class given is functional. Particulars: Homo sapiens, 96 h.
Assay [16] has as its system Caco-2. Nature of the assay: Effect on the apical to basolateral transport of [3H]biotin in caco-2-cell monolayer. The class given is functional, Homo sapiens. Summed up:
(§1)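 Caco-2 monolayers (passage 25) on Transwell inserts, equilibrated 30 min in HBSS with 25 mM glucose, 10 mM Hepes pH 7.35 at 37 °C. Apical side given 10 nM [3H]biotin alone or with 300 μM unlabeled biotin or conjugate (final MeOH 1–5%). Basolateral samples taken over time; [3H]mannitol integrity marker; Student's t-test; triplicate determinations.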
In general terms: Caco-2 monolayers are a common model of the intestinal barrier.

Assay [17] has as its system Caco-2. Put plainly: % control value in caco-2-cell monolayer. More on the design: concentration or dose not given beside the values. It is filed as functional, Homo sapiens. In a few lines: as §1
The nature of assay [18]: p24 expression was measured by PBMC assay on day 4 at concentration of 1 nM. The class given is functional. The conditions noted are these: Homo sapiens, 96 h.
The nature of assay [19]: p24 expression was measured by PBMC assay on day 4 at concentration of 10 nM. The conditions noted are these: Homo sapiens, 96 h. The class given is functional.
Assay [20] relates to CV-1. Put plainly: Inhibition of p24 expression was measured at 1 uM using vVK/CV-1 assay; Inactive. The class given is functional, cell-based. Particulars: Cercopithecidae.

Structures are written as SMILES. The source made the active and inactive calls. No cut-off for these calls is given here.

Experimental findings from ChEMBL document CHEMBL1127480, “Evaluation of a vitamin-cloaking strategy for oligopeptide therapeutics: biotinylated HIV-1 protease inhibitors” (J Med Chem, 1994) are described below.

For `CC[C@@H](C)[C@H](NC(=O)[C@H](C(C)C)[C@@H](O)[C@H](O)[C@H](CC1CCCCC1)NC(=O)c1ccccc1SCCCCC[C@@H]1SCC2NC(=O)NC21)C(=O)NCc1ccccn1` (some centres undefined), in [1], the affinity, expressed as Ki, was 53 nM.
As for `CC[C@@H](C)[C@@H](CNC(=O)CCCC[C@@H]1SC[C@@H]2NC(=O)NC21)NC(=O)[C@H](C(C)C)[C@@H](O)[C@H](O)[C@H](CC1CCCCC1)NC(=O)c1ccccc1OCCOc1ccccc1` (some centres undefined), the inhibition (commonly the percentage by which the read-out fell short of the control) with CV-1 [2] is “inactive”. Further, in assay [1], the Ki (commonly the equilibrium dissociation constant of an inhibitor or competing ligand from its target) is > 100 nM.
Regarding `Cc1cn([C@H]2C[C@H](N=[N+]=[N-])[C@@H](CO)O2)c(=O)[nH]c1=O` [ZIDOVUDINE], the results for the inhibition at 0.04 µM in assay [3] and in [4] were 90% and 81%, respectively. Besides, the inhibition at 0.004 µM worked out at 0% in [5] and 2% in assay [6].
For the compound `CC[C@@H](C)[C@H](NC(=O)[C@H](C(C)C)[C@@H](O)[C@H](O)[C@H](CC1CCCCC1)NC(=O)CCCC[C@@H]1SCC2NC(=O)NC21)C(=O)NCCc1scnc1C` (some centres undefined), the affinity in assay [1] corresponds to a Ki of 130 nM. Moreover, at 1 µM the inhibition with CV-1 [7] was 15%.
In the case of `CC[C@@H](C)[C@H](NC(=O)[C@H](C(C)C)[C@@H](O)[C@H](O)[C@H](CC1CCCCC1)NC(=O)c1ccccc1SCCCCC[C@@H]1SCC2NC(=O)NC21)C(=O)NCCc1scnc1C` (some centres undefined), the Ki in assay [1] is 4 nM. This compound also gave an inhibition at 1 µM in the assay on CV-1 [7] of 34%.
Turning to `CC[C@H](C)[C@H](NC(=O)[C@H](C(C)C)[C@@H](O)[C@H](O)[C@H](CC1CCCCC1)NC(=O)[C@H](Cc1c[nH]cn1)NC(=O)COc1cccc2ccccc12)C(=O)NCc1ccccn1`, the inhibition at 0.001 µM is 38% in assay [8] and 30% in assay [12]. The Ki in assay [1] was < 1 nM. In addition, the inhibition at 0.01 µM is 82% in assay [9] and 80% in assay [11]. In addition, the inhibition at 0.1 µM worked out at 98% in [10] and 95% in assay [13]. The inhibition at 1 µM in the assay with CV-1 [7] is > 80%.
`CC[C@@H](C)[C@H](NC(=O)[C@H](C(C)C)[C@@H](O)[C@H](O)[C@H](CC1CCCCC1)NC(=O)[C@@H](NC(=O)CCCC[C@H]1SC[C@H]2NC(=O)NC21)C(C)C)C(=O)NCc1ccccn1` (some centres undefined): the inhibition at 0.1 µM is 89% in [14] and 69% in assay [15]. The inhibition at 0.001 µM in [8] came out at 7%; in assay [12], 18%. The Ki in [1] is < 4 nM. Also, the values for the inhibition at 0.01 µM in assay [9] and in assay [11] were 11% and 22%, respectively. In addition, in the assay with Caco-2 [16], the Transport was 22.7 pM min-1 (mg of protein)-1. In the assay on CV-1 [7], this compound came in with an inhibition at 1 µM of 26%. In addition, in the assay on Caco-2 [17], the Control turned out to be 122%.
With `O=C(O)CCCC[C@@H]1SC[C@@H]2NC(=O)N[C@@H]21` [BIOTIN], the Transport with Caco-2 [16] is on record as 0 pM min-1 (mg of protein)-1. The Control with Caco-2 [17] worked out at 0%.
Turning to `CC[C@@H](C)[C@H](NC(=O)[C@H](C(C)C)[C@@H](O)[C@H](O)[C@H](CC1CCCCC1)NC(=O)c1ccccc1OCCCCC[C@@H]1SC[C@H]2NC(=O)N[C@@H]12)C(=O)NCc1ccccn1`, the inhibition at 0.1 µM in [14] stood at 83%; in [15], 17%. The same compound gave a Ki in [1] of 10 nM. Also, the figures for the inhibition at 0.001 µM in assay [18] and in assay [12] were 2% and 15%, respectively. Further, the Transport in the assay with Caco-2 [16] is recorded as 15.8 pM min-1 (mg of protein)-1. In addition, the results for the inhibition at 0.01 µM in assay [11] and in assay [19] were 10% and 5%, respectively. In the assay with CV-1 [7], this compound came in with an inhibition at 1 µM of 24%. For the same compound, the Control with Caco-2 [17] stood at 85%.
In [1], `CC[C@@H](C)[C@H](NC(=O)[C@H](C(C)C)[C@@H](O)[C@H](O)[C@H](CC1CCCCC1)NC(=O)CCCCCNC(=O)CCCC[C@@H]1SCC2NC(=O)N[C@@H]21)C(=O)NCc1ccccn1` (some centres undefined) returned a Ki of 20 nM. In the assay with Caco-2 [16], the Transport was 20.6 pM min-1 (mg of protein)-1. Also, the inhibition entry in the assay with CV-1 [20] was “inactive”. Besides, in the assay with Caco-2 [17], the Control is 111%.
In the case of `CC[C@@H](C)[C@H](NC(=O)[C@H](C(C)C)[C@@H](O)[C@H](O)[C@H](CC1CCCCC1)NC(=O)CCCC[C@@H]1SCC2NC(=O)N[C@@H]21)C(=O)NCc1ccccn1` (some centres undefined), the inhibitory constant (Ki) in [1] was found to be 45 nM. Moreover, in the assay with Caco-2 [16], the Transport is reported as 24.1 pM min-1 (mg of protein)-1. The inhibition at 1 µM in the assay on CV-1 [7] was 9%. The same compound had a Control in the assay with Caco-2 [17] of 129%.
